Data on 2 compounds can be found in article PMC11152975 (International Journal of Pharmaceutics: X, 2024).

For data set [1], the system named is MCF-7 human breast cancer cells. Nature of the data set: In vitro cytotoxicity, MTT assay. In kind it is cell-based. Conditions: read-out: mean IC50. In a few lines: (§1)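 Cells kept in phenol red-free DMEM with 10% FBS, L-glutamine and antibiotics at 37 °C, 5% CO2, then seeded in 96-well plates. They were exposed to a range of test compound concentrations (free drug in DMSO or micellar formulations) for 24, 48 or 72 h. Next, 0.5 mg/mL MTT for 2 h, absorbance read at 550 nm. Viability expressed as % of untreated control wells.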
(In general: Formazan colour is commonly taken as a measure of viable cells.)

In data set [2] the test system is MDA-MB-231 human breast cancer cells. Nature of the data set: In vitro cytotoxicity, MTT assay. In kind it is cell-based. The conditions noted are these: read-out: mean IC50. In a few lines:
as §1

For data set [3] the following is noted: low solubility and low permeability; cited from earlier work.
In data set [4] the target is T1, bovine serum albumin (BSA) (Bos taurus, UniProt P02769). Nature of the data set: Protein adsorption to micelles: incubation with BSA, DLS and TEM. In kind it is physicochemical. In a few lines: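 Drug-loaded micelles were incubated with 45 mg/mL bovine serum albumin in 0.01 M PBS (pH 7.4) at 37 °C for 8 h, with BSA alone and micelles alone incubated in PBS as controls. Hydrodynamic size and polydispersity were read by DLS (n = 3, mean ± SD). For TEM, samples settled 20 s on carbon-coated grids and were negatively stained with 2% phosphotungstic acid in PBS, pH 7.0.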

Data set [5] deals with T1, bovine serum albumin (BSA). The conditions noted are these: ref Liu et al., 2005; cited from earlier work.

Where two headings read alike, the source gives them in different places.

T1 sequence (P02769 25-607): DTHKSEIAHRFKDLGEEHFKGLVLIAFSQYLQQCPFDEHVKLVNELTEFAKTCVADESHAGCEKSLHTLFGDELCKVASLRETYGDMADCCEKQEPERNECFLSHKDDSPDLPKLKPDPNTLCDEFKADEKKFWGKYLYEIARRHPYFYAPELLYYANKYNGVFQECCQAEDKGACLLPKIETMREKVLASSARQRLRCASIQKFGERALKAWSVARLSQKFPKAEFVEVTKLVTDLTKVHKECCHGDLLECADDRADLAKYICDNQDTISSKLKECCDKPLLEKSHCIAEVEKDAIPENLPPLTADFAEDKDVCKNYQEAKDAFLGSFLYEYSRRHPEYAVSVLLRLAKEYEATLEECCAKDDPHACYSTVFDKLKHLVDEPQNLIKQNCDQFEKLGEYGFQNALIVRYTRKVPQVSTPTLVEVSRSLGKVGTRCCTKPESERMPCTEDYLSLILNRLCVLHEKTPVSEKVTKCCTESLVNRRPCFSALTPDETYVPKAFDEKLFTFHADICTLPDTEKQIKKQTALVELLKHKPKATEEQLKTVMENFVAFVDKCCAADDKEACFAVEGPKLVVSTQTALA

For the compound `CC(=O)O[C@H]1C(=O)[C@@]2(C)[C@H]([C@H](OC(=O)c3ccccc3)[C@]3(O)C[C@H](OC(=O)[C@H](O)[C@@H](NC(=O)c4ccccc4)c4ccccc4)C(C)=C1C3(C)C)[C@]1(OC(C)=O)CO[C@@H]1C[C@@H]2O` [Free PTX (in DMSO), Paclitaxel], the IC50 (in general, the concentration needed to halve the response being measured) was > 1000 nM in data set [1] (MCF7, 24 h); 384 nM in data set [1] (MCF7, 48 h); 297 nM in data set [1] (MCF7, 72 h); 21.6 nM in data set [2] (MDA-MB-231, 24 h); 10.8 nM in data set [2] (MDA-MB-231, 48 h); 9.7 nM in data set [2] (MDA-MB-231, 72 h). The “biopharmaceutical classification system (BCS) class” value in data set [3] was “class IV”.

For bovine serum albumin [BSA], in data set [4] (8-h incubation at 37 °C in 0.01 M PBS pH 7.4, sample alone), the “Size (hydrodynamic)” value turned out to be 8.2 ± 0.1 nm. In addition, the Polydispersity in data set [4] (8-h incubation at 37 °C in PBS, sample alone) turned out to be 0.236 ± 0.019. Moreover, the hydrodynamic diameter in data set [5] was 7.9 ± 0.4 nm.
